For 98 compounds, cytotoxicity results are on record in ChEMBL document CHEMBL4513216, “Probing the Open Global Health Chemical Diversity Library for Multistage-Active Starting Points for Next-Generation Antimalarials” (ACS Infect Dis, 2020).

Molecules are shown by their SMILES.

The data set is described as follows: Toxicity liver stage against HepG2, at 10uM. It is filed as cell-based. On the set-up: test concentration 10 uM, cell line HepG2-A16-CD81EGFP. To be noted: human, HepG2-A16-CD81EGFP cells; read-out: INHIBITION
The method in brief:
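Uninfected HepG2-A16-CD81EGFP cells, 3 × 10^3 per well, 1536-well, plated on prespotted compound at 10 μM final, parasite-free screening media added to match infected plates; puromycin 10 μM positive, DMSO 0.5% negative; run in parallel with 48 h PbLuc assay at 37 °C, 5% CO2; viability by CellTiter-Glo luminescence, normalized to controls.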

`COc1ccc(C(=O)N(C)Cc2nnc3ccccn23)c(OC)c1OC`: the cytotoxicity at 10 µM was -11.5%.

Consider `CC(C(=O)N1CCCN(Cc2cnn(C)c2)CC1)n1ccnc1` (stereo not drawn), for which the cytotoxicity at 10 µM is -13.8%.

Regarding `CCOCC(O)CN1CCN(C(=O)CC(C)(C)C)CC1` (stereo not drawn), the cytotoxicity at 10 µM is -5.95%.

Regarding `Cc1cc(C)n(CC2CCCN2C(=O)c2cccc3c2OCCO3)n1` (stereo not drawn), the cytotoxicity at 10 µM is -11.8%.

For `CC1(C)CN(S(=O)(=O)N2CCCC2)CC1c1ccccc1` (stereo not drawn), the cytotoxicity at 10 µM was -0.71%.

On to `CCc1oc(C(=O)N2CC[C@@H]3CC[C@H](C2)N3)cc1CN(CC)CC`, for which the cytotoxicity at 10 µM turned out to be 4.83%.

On to `COC(=O)c1cnn(-c2cc(Oc3cccc(C)c3)ncn2)c1N`, for which the cytotoxicity at 10 µM was found to be 34.1%.

For `CCc1ncnc2c1CCN(S(=O)(=O)c1ccccc1)CC2`, the cytotoxicity at 10 µM is -96.8%.

`CCCc1nnc(N2CCC(N3CCCC(O)C3)CC2)o1` (stereo not drawn): the cytotoxicity at 10 µM turned out to be 13.6%.

`O=C(NCCNc1ccccn1)Nc1cc(C(F)(F)F)c[nH]c1=O`: the cytotoxicity at 10 µM was -16.5%.

With `Cc1sc2ncc(-c3ccnc(NC4CCN(C)CC4)n3)c(=O)n2c1C`, the cytotoxicity at 10 µM was -7.75%.

For `c1cncc(-c2nccc(CN3CCCC3)n2)c1`, the cytotoxicity at 10 µM worked out at 2.34%.

For the compound `Cc1nn(C)c(C)c1CC(=O)N1CCCC(n2cccn2)C1` (stereo not drawn), the cytotoxicity at 10 µM is -13.7%.

As to `CN(C)CCN(C)c1nc(CCc2ccccc2)nc2c1cnn2C`, the cytotoxicity at 10 µM was 0.562%.

Take `CCC(C)(O)CNC(=O)Nc1ccc(C)cc1Br` (stereo not drawn): the cytotoxicity at 10 µM was -9.95%.

For the compound `CCn1nc(C)c(CN2CCNCC2)c1C`, the cytotoxicity at 10 µM came out at 6.4%.

On to `C[C@]1(O)CN(Cc2ncc[nH]2)CC[C@@H]1Oc1cccc(F)c1`, for which the cytotoxicity at 10 µM is -6.8%.

Turning to `Cc1ccc(C(C(=O)NCc2n[nH]c(N)n2)N(C)C)cc1` (stereo not drawn), the cytotoxicity at 10 µM was found to be 0.529%.

With `CN(CCCC1CCCC1)C(=O)c1cc(CN2CCC(O)CC2)on1`, the cytotoxicity at 10 µM was 5.21%.

For `CC(=O)Nc1ncc(S(=O)(=O)Nc2cccc(F)c2)s1`, the cytotoxicity at 10 µM came to 2.93%.

As for `COCCc1noc(-c2ccc(-c3ccc(N)nc3)nc2)n1`, the cytotoxicity at 10 µM was determined as 2.5%.

With `Cc1noc(C)c1C(C)NC(=O)N1CCN(c2cccs2)CC1` (stereo not drawn), the cytotoxicity at 10 µM stood at 6.43%.

As to `O=C(CCn1cncn1)NCCOc1cccc(Cl)c1`, the cytotoxicity at 10 µM amounted to 1.58%.

Consider `Cn1cc(C2CCCN2C(=O)CCn2c(=O)oc3ccccc32)cn1` (stereo not drawn), for which the cytotoxicity at 10 µM turned out to be 4.91%.

Turning to `Cc1nnc(-c2cccc(C#N)c2)n1C1CCCN(C(C)C)C1=O` (stereo not drawn), the cytotoxicity at 10 µM is -6.74%.

Regarding `CC(C)Nc1ncnc2c1CCN(Cc1ccoc1)CC2`, the cytotoxicity at 10 µM turned out to be 5.65%.

Take `CS(=O)(=O)N1CCC(NC(=O)COc2ccc3ccccc3c2)CC1`: the cytotoxicity at 10 µM is -5.56%.

Take `Cn1ccnc1CN1CCC2(CC(=O)N(c3cncnc3)C2)C1` (stereo not drawn): the cytotoxicity at 10 µM was -0.799%.

On to `CNc1ncccc1C(=O)N1CCC2(CCN(C)C2)CC1`, for which the cytotoxicity at 10 µM worked out at 0.521%.

For the compound `CN(CCCc1ccccc1)C(=O)CCc1nc(-c2nnc[nH]2)no1`, the cytotoxicity at 10 µM is -44.8%.

Turning to `CCn1cc(CN(C)S(=O)(=O)c2ccc(NC(C)=O)cc2)cn1`, the cytotoxicity at 10 µM came out at 9.22%.

For the compound `O=c1oc(-c2ccc(F)cc2)nn1CCc1ccncc1`, the cytotoxicity at 10 µM was -3.57%.

Turning to `Cc1cc(O)ccc1-c1cc(-c2cnn(C)c2C2CC2)c(C#N)c(N)n1`, the cytotoxicity at 10 µM turned out to be 40.2%.

Turning to `Cc1csc(N2CCN(C(=O)CCNc3ncccn3)CC2)n1`, the cytotoxicity at 10 µM is -10.1%.

Turning to `CCOc1nnc(CN(C)CC2CCCN2c2cccnn2)s1` (stereo not drawn), the cytotoxicity at 10 µM was -10.7%.

As for `COc1cccc([C@@H]2CN(C3CCCC3)C[C@H]2C(=O)O)c1`, the cytotoxicity at 10 µM is -5.89%.

In the case of `CC[C@H]1CN2CC[C@H]1C[C@@H]2CNCc1ccc(OC(F)(F)F)cc1`, the cytotoxicity at 10 µM was -0.785%.

`c1cncc(COCC2CC[C@H]3[C@H](CCN3CC3CCOCC3)O2)c1` (stereo partly drawn): the cytotoxicity at 10 µM was -71.4%.

As for `O=C(NCc1nnc2n1CCCCC2)N1CCc2ccccc2C1`, the cytotoxicity at 10 µM worked out at 4.66%.

For `Cc1ccc2nc(CNc3ccccc3C(=O)NC3CC3)cn2c1`, the cytotoxicity at 10 µM came to 3.16%.

In the case of `O=C(CSc1ccc(F)cc1)NS(=O)(=O)c1ccc2c(c1)OCCO2`, the cytotoxicity at 10 µM is -29.1%.

`CCOCCCC(=O)Nc1ccc(OCc2noc(C3CC3)n2)cc1`: the cytotoxicity at 10 µM came out at 44.4%.

On to `O=C(NCCCn1cncn1)c1ccc(-c2ccccc2)[nH]c1=O`, for which the cytotoxicity at 10 µM was -4.86%.

For `CCOC(=O)CNC(=O)c1cc2n(n1)CCCO2`, the cytotoxicity at 10 µM was 1.43%.

As for `COc1cccc(CNC(C)Cn2cccn2)c1OC` (stereo not drawn), the cytotoxicity at 10 µM was -4.84%.

In the case of `CCCC(=O)NC(C)c1nnc2n1CCC2` (stereo not drawn), the cytotoxicity at 10 µM is -0.645%.

Regarding `COCCCN(Cc1ccccn1)Cc1ccnn1C1CCCCO1` (stereo not drawn), the cytotoxicity at 10 µM is -2.66%.

`Cn1ncc2c1NC(=O)CC2c1c(Cl)cccc1Cl` (stereo not drawn): the cytotoxicity at 10 µM was determined as 55.1%.

Take `CCCn1nnc2c(sc3nc(N4CCOCC4)c4c(c32)CCC4)c1=O`: the cytotoxicity at 10 µM came out at 1.74%.

Regarding `CC(=O)N1N=C(c2ccco2)OC1C(=O)NCCc1ccc(O)cc1` (stereo not drawn), the cytotoxicity at 10 µM was -1.19%.

Regarding `CC(C)C(=O)NCCc1nc(-c2ccncc2)n[nH]1`, the cytotoxicity at 10 µM worked out at 7.78%.

As to `CCN(CC)CCN(C)Cc1cn(C)nc1-c1ccc2c(c1)OCCO2`, the cytotoxicity at 10 µM stood at 2.95%.

Regarding `Cc1ccc(CN2CCn3c(COc4cccnc4)cnc3C2C)o1` (stereo not drawn), the cytotoxicity at 10 µM is -111%.

`CC(=O)c1ccc(OCC(=O)NS(=O)(=O)c2ccc(C)s2)cc1`: the cytotoxicity at 10 µM was -8.9%.

As for `Cn1cccc1C(=O)N1CCn2nnc(COc3cccnc3)c2C1`, the cytotoxicity at 10 µM was -69.7%.

Take `CC(C)c1cc(C(=O)N2CC[C@@H](c3ccc4c(c3)OCO4)[C@H](O)C2)[nH]n1`: the cytotoxicity at 10 µM came out at 3.29%.

In the case of `Cc1cnc(CN2CCN(C(C)c3nc(C(C)C)no3)CC2)cn1` (stereo not drawn), the cytotoxicity at 10 µM was determined as 9.74%.

As to `COc1cc(C(=O)N2CCCC(CNS(C)(=O)=O)C2)ccc1C` (stereo not drawn), the cytotoxicity at 10 µM is -21.6%.

Regarding `c1cc(-c2n[nH]c(CNc3nnc(C4CC4)o3)n2)ccn1`, the cytotoxicity at 10 µM was -2.59%.

Turning to `c1c[nH]c2nc(C3CCCNC3)nc-2c1` (stereo not drawn), the cytotoxicity at 10 µM stood at 8.35%.

With `Cc1nsc(NC(=O)NC2CCOCC2)n1`, the cytotoxicity at 10 µM was -10.1%.

For the compound `Fc1ccc2nc([C@H]3CCNC3)[nH]c2c1`, the cytotoxicity at 10 µM is 9.21%.

As for `CNc1cc(C2CN(C(=O)c3cnn(C)c3)CCO2)nc(C)n1` (stereo not drawn), the cytotoxicity at 10 µM was -5.42%.

In the case of `Cn1c(CNCC2CCCN2c2cccnn2)nc2ccccc21` (stereo not drawn), the cytotoxicity at 10 µM was -18.2%.

Turning to `Cc1nc(CN2CCC2(CCCc2ccccn2)C(=O)N(C)C)co1` (stereo not drawn), the cytotoxicity at 10 µM stood at 11.4%.

Take `CCc1c(C)sc2ncnc(N3CC[C@@H](N4CCC(O)CC4)[C@H](O)C3)c12`: the cytotoxicity at 10 µM stood at 6.96%.

Take `CCOCC(=O)N1CCCn2c(nnc2Cn2cccc2)C1`: the cytotoxicity at 10 µM was -130%.

For the compound `COc1ccc2c(c1)CCCN(C(C)C(=O)N1CCCC1)C2` (stereo not drawn), the cytotoxicity at 10 µM came out at 10.9%.

`CCCNCc1cc2c(C)cc(C)cc2n2c(=O)n(C)nc12`: the cytotoxicity at 10 µM was -3.09%.

As to `CN1CCC(CNC(=O)Cc2ccc(N(C)C)cc2)CC1`, the cytotoxicity at 10 µM came out at 6.8%.

With `Cc1cc(NC(=O)CN2CCc3cnc(C(C)C)nc3C2)on1`, the cytotoxicity at 10 µM was -12.1%.

With `CCOc1cc(CNc2cc(-c3nc(C)no3)ccn2)ccc1OC`, the cytotoxicity at 10 µM is 1.74%.

On to `CS(=O)(=O)CCn1ccc(NC(=O)CCc2cccc(F)c2)n1`, for which the cytotoxicity at 10 µM is -7.37%.

Turning to `Cc1ccc(CN(C(=O)NCC(c2cccs2)N(C)C)C2CC2)o1` (stereo not drawn), the cytotoxicity at 10 µM was -4.24%.

In the case of `Cc1noc(C)c1CN1CC2(CCCCN2c2cncnc2)CC1=O` (stereo not drawn), the cytotoxicity at 10 µM was 4.13%.

Turning to `Cc1ccc(Cl)cc1NC(=O)C1CSc2ncc(C)c(=O)n2C1` (stereo not drawn), the cytotoxicity at 10 µM is 1.42%.

In the case of `O=c1[nH][nH]cc1-c1ccnc(NCCN2CCCCC2)n1`, the cytotoxicity at 10 µM was -10.4%.

In the case of `Cc1ncsc1C(=O)OCCN1CCCc2ccccc21`, the cytotoxicity at 10 µM worked out at 2.42%.

For `CCCn1ncc(CN2C[C@@H]3CCCN3C[C@@H]2CCSC)c1C`, the cytotoxicity at 10 µM worked out at 4.06%.

On to `CCS(=O)(=O)N1CCc2ncnc(C)c2CC1`, for which the cytotoxicity at 10 µM is -0.0192%.

Consider `CCCS(=O)(=O)C(C)C(=O)Nc1ccc2oc(C3CC3)nc2c1` (stereo not drawn), for which the cytotoxicity at 10 µM turned out to be 5.3%.

As for `Cc1nc(CN(Cc2ccccc2F)C2CCC2)no1`, the cytotoxicity at 10 µM came out at 6.95%.

For `Fc1ccc2[nH]c(C3CCCN3CCc3ccccn3)nc2c1` (stereo not drawn), the cytotoxicity at 10 µM is -9.7%.

With `COc1cnc(C2(O)CCN(C(=O)c3ccco3)CC2)c(OC)n1`, the cytotoxicity at 10 µM was -7.02%.

Take `Cc1nnc2n1CCN(C(=O)c1cn(-c3ccccc3)nn1)C2`: the cytotoxicity at 10 µM is -146%.

`Nc1cc2c(nn1)CCN(C(=O)Cc1ccc3c(c1)CCO3)C2`: the cytotoxicity at 10 µM turned out to be 5.52%.

With `c1ccc(O[C@H]2CO[C@@]3(CCN(Cc4ccc5c(c4)OCO5)C3)C2)nc1`, the cytotoxicity at 10 µM was -76.4%.

As for `N#Cc1ccccc1N1CCCN(CC(=O)Nc2ccc(Cl)cn2)CC1`, the cytotoxicity at 10 µM was -0.539%.

Turning to `N#Cc1cn(C2CC2)c(=O)n(CC(O)c2ccc(OC(F)F)cc2)c1=O` (stereo not drawn), the cytotoxicity at 10 µM was -2.22%.

For the compound `CC1=CCN(S(=O)(=O)c2cccc(C(=O)N3CCOCC3)c2)CC1`, the cytotoxicity at 10 µM is 4.9%.

Regarding `CCc1nc2n(n1)CC(NCC(=O)Nc1cc(C(C)(C)C)no1)CC2` (stereo not drawn), the cytotoxicity at 10 µM was -9.26%.

Take `Cc1cccnc1C(NC(=O)CNC(=O)c1ccoc1C)C(C)C` (stereo not drawn): the cytotoxicity at 10 µM worked out at 2.45%.

Turning to `NC(=O)Cn1cc(NC(=O)N2CCCC(O)C2)cn1` (stereo not drawn), the cytotoxicity at 10 µM was -10.1%.

As to `CC1(C)CNC(=O)c2nc(CCN3CCOCC3)[nH]c2C1`, the cytotoxicity at 10 µM was -10.7%.

With `CS(=O)(=O)N1CC2(CCN(C(=O)c3ccncc3)CC2)c2ccccc21`, the cytotoxicity at 10 µM came to 2.23%.

Regarding `N#CCCN(Cc1ccco1)C(=O)CCCc1ccccc1`, the cytotoxicity at 10 µM stood at 73.1%.

With `Cc1noc(NC(=O)c2ccc(C)c(F)c2)n1`, the cytotoxicity at 10 µM was -10.1%.

On to `CCC(CC)C(=O)N1CCOC2(CNC2)C1`, for which the cytotoxicity at 10 µM was -0.184%.
